Test results published in ChEMBL document CHEMBL1154082, “Inhibition of human vascular NADPH oxidase by apocynin derived oligophenols” (Bioorg Med Chem, 2009).
The source made the active and inactive calls. The rule behind the calls is not given here.

Assays:
[1] = organism: Homo sapiens; assay: Inhibition of NADPH oxidase in human HUVEC assessed as inhibition of superoxide anion generation by DHE staining confocal microscopy
Outline: (§1)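 HUVEC in phenol red-free DMEM exposed to compound 0–1 mM for 2 h, washed twice in PBS, resuspended in fresh DMEM. NADPH oxidase activated with PMA (1 μM) for 30 min, then DHE (3 μM) for 30 min, then NADPH (100 μM); kept in dark. Oxyethidium red fluorescence imaged by confocal microscopy, qualitative.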

[2] = (§2) Inhibition of NADPH oxidase in human HUVEC assessed as inhibition of superoxide anion generation by cytochrome-C reduction assay
Outline: (§3)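 HUVEC (10^5 cells/mL) in phenol red-free DMEM, 10 min at 37°C. LDL (100 μg/mL) activates oxidase. Compound 0–1000 μM with NADPH 100 μM and cytochrome c 250 μM, ±SOD 200 μg/mL, 30 min at room temperature. A550 read. Superoxide taken from the SOD-inhibitable difference using ε 18.7 cm−1mM−1; triplicate.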

[3] = organism: Homo sapiens; assay: as §2; outline: as §3
[4] = Inhibition of p47phox/p22phox interaction by ELISA
[5] = organism: Homo sapiens; assay: Inhibition of NADPH oxidase in human HUVEC assessed as inhibition of superoxide anion generation up to 1 mM by DHE staining confocal microscopy; outline: as §1

| Activity [5] | SMILES | Activity [1] | IC50 [2] [µM] | logIC50 [3] | IC50 [4] [µM] | logIC50 [4] |
| --- | --- | --- | --- | --- | --- | --- |
|  | COC1=CC(C(C)=O)=C/C(=C2\C(=O)C(OC)=C(c3cc(C(C)=O)cc(OC)c3O)C(C(C)=O)=C2O)C1=O | Active | 0.03 | -1.51 | 1.6 | 0.2 |
| inactive | COc1cc(C(C)=O)ccc1O [APOCYNIN] |  | 1090 | 3.04 | 61000 | 4.78 |
